Source: ChEMBL document CHEMBL5042491, “Identification of Small Molecule Inhibitors of RNase L by Fragment-Based Drug Discovery” (J Med Chem, 2022)
The source made the active and inactive calls. The calls are words filed in the database; no cut-off is given here.

Experiments:
[1] = target: T1, 2-5A-dependent ribonuclease (Homo sapiens, UniProt Q05823); assay: Inhibition of recombinant full length H-RNAase L (1 to 741 residues) expressed in Escherichia coli BL21 (DE3) assessed as inhibition rate in presence of 2-5A and ATP/MgCl2 by STD-NMR spectroscopy
T1 sequence (Q05823 whole entry): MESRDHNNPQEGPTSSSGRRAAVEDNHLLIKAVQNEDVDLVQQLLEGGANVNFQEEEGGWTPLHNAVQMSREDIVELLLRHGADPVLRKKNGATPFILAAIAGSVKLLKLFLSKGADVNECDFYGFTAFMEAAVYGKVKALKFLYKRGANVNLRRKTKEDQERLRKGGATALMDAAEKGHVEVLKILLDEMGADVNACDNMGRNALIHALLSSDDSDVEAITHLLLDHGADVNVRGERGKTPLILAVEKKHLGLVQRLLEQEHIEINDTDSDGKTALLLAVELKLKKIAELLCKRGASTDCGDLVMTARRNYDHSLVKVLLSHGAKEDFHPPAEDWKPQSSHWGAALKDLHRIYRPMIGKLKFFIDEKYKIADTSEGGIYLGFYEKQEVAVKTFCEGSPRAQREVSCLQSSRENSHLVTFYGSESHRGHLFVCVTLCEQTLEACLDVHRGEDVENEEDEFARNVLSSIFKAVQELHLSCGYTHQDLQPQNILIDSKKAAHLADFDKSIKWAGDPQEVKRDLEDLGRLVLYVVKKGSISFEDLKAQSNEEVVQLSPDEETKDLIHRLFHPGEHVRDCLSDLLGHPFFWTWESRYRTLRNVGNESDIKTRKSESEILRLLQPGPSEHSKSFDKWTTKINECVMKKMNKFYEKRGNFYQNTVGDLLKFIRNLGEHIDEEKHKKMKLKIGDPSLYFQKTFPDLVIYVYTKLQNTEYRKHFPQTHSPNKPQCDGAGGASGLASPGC

[2] = (§1) Inhibition of recombinant full length P-RNAase L (1 to 743 residues)expressed in Escherichia coli BL21 (DE3) assessed as inhibition rate in presence of 2-5A AND ATP/MgCl2 by STD-NMR spectroscopy; set-up: species or system Sus scrofa
Sus scrofa [3] = organism: Sus scrofa; assay: Inhibition of recombinant full length P-RNAase L (1 to 743 residues) expressed in Escherichia coli BL21 (DE3) using 5'-FAM-UAA-UCA-AAU-UCU-UAU-UUG-CCC-CAU-UUU-UUU-GGU-UUA-BHQ-1-3' as substrate incubated for 60 min by FRET assay
Outline: (§2)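 FRET cleavage assay. Recombinant RNase L (10 nM human or 2.5 nM porcine, final) was preincubated 10 min on ice with graded compound in 25 mM Tris pH 7.4, 100 mM KCl, 10 mM MgCl2, 2.5 mM DTT and 0.5 nM 2-5A. FAM/BHQ1 RNA probe was added and the mix held 1 h at room temperature. Read at ex 480/em 535 nm; triplicates; IC50 from dose-response.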

[4] = target: T2, 2-5A-dependent ribonuclease (Homo sapiens) (UniProt Q05823); assay: Inhibition of recombinant full length H-RNAase L (1 to 741 residues) expressed in Escherichia coli BL21 (DE3) using 5'-FAM-UAA-UCA-AAU-UCU-UAU-UUG-CCC-CAU-UUU-UUU-GGU-UUA-BHQ-1-3' as substrate incubated for 60 min by FRET assay; outline: as §2
T2 sequence (whole entry): T1 sequence (Q05823 whole entry)

[5] = target: T2, 2-5A-dependent ribonuclease (Homo sapiens); assay: Inhibition of RNAase L in human A549 cells assessed as rRNA cleavage pretreated at 30 uM for 4 hrs followed by treated with 20 uM 2-5A by […] analysis; format: cell-based
Outline: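 A549 cells were grown 16 h in RPMI with 10% FBS, then given inhibitor at 3, 10, 30 or 100 μM in fresh medium for 4 h. Trimeric 2-5A (20 μM) was then transfected with lipofectamine 2000 with inhibitor still present, for 2 h more. rRNA cleavage was read from total RNA on Bioanalyzer chips. NP40 lysates were western-blotted for RNase L and beta-actin.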

[6] = Inhibition of full length P-RNAase L expressed in Escherichia coli BL21 (DE3) assessed as inhibition rate incubated for 15 min in presence of 5 nM 2-5A for 15 mins by Coomassie staining based SDS-PAGE analysis; set-up: species or system Sus scrofa
[7] = target: T1, 2-5A-dependent ribonuclease; assay: Inhibition of full length H-RNAase L expressed in Escherichia coli BL21 (DE3) assessed as inhibition rate incubated for 15 min in presence of 5 nM 2-5A for 15 mins by Coomassie staining based SDS-PAGE analysis
[8] = Inhibition of P-RNAase L R353E mutant expressed in Escherichia coli BL21 (DE3) assessed as inhibition rate; set-up: species or system Sus scrofa
[9] = Inhibition of P-RNAase L K164E mutant expressed in Escherichia coli BL21 (DE3) assessed as inhibition rate; set-up: species or system Sus scrofa
[10] = Inhibition of full length P-RNAase L expressed in Escherichia coli BL21 (DE3) assessed as inhibition rate incubated for 15 min in presence of 1 nM 2-5A for 15 mins by Coomassie staining based SDS-PAGE analysis; set-up: species or system Sus scrofa
[11] = Inhibition of full length P-RNAase L expressed in Escherichia coli BL21 (DE3) assessed as inhibition rate incubated for 15 min in presence of 20 nM 2-5A for 15 mins by Coomassie staining based SDS-PAGE analysis; set-up: species or system Sus scrofa
Sus scrofa [12] = organism: Sus scrofa; assay: Suppression of 2-5A-induced full length P-RNase L oligomerization in presence of upto 2 uM 2-5A at 40 uM by SDS-PAGE analysis
Outline: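 Full-length porcine RNase L (0.8 μM) with 5 mM MgCl2 was held 15 min on ice with or without inhibitor, then 15 min on ice with 2-5A. It was cross-linked with dimethyl suberimidate in triethanolamine (pH 8.5) for 1 h at room temperature. Samples were boiled in SDS loading buffer, run on 4-12% SDS-PAGE and stained with Coomassie.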

[13] = target: T1, 2-5A-dependent ribonuclease; assay: Inhibition of full length H-RNAase L expressed in Escherichia coli BL21 (DE3) assessed as inhibition rate incubated for 15 min in presence of 1 nM 2-5A for 15 mins by Coomassie staining based SDS-PAGE analysis
[14] = Inhibition of wild type P-RNAase L expressed in Escherichia coli BL21 (DE3) assessed as inhibition rate; set-up: species or system Sus scrofa
[15] = target: T1, 2-5A-dependent ribonuclease; assay: Inhibition of full length H-RNAase L expressed in Escherichia coli BL21 (DE3) assessed as inhibition rate incubated for 15 min in presence of 20 nM 2-5A for 15 mins by Coomassie staining based SDS-PAGE analysis
Sus scrofa [16] = organism: Sus scrofa; assay: as §1; details: time 60.0 min

Structure (SMILES): O=c1c(O)c(-c2cc(O)c(O)c(O)c2)oc2cc(O)cc(O)c12 [MYRICETIN]
- IC50 [1]: 264 µM
- IC50 [2]: 173 µM

Structure (SMILES): O=C(O)c1ccc(Cl)nc1Cl
- inhibition (Sus scrofa [3]): Active
- inhibition [4]: Active

Structure (SMILES): C[S+]([O-])c1sc(Cl)c2c1C(=O)CCC2 (stereo not drawn)
- inhibition (Sus scrofa [3]): Active
- inhibition [4]: Active

Structure (SMILES): Oc1ccc(Sc2ccc(O)cc2)cc1
- inhibition (Sus scrofa [3]): Active
- inhibition [4]: Active

Structure (SMILES): O=c1cc(-c2ccc(O)cc2)oc2c([C@@H]3O[C@H](CO)[C@@H](O)[C@H](O)[C@H]3O)c(O)cc(O)c12 [VITEXIN]
- IC50 [1]: 190 µM
- Activity [5]: inactive
- IC50 [2]: 109 µM

Structure (SMILES): O=c1c(O[C@@H]2O[C@H](CO)[C@H](O)[C@H](O)[C@H]2O)c(-c2ccc(O)c(O)c2)oc2cc(O)cc(O)c12 [HYPEROSIDE]
- IC50 [6]: 1.42 µM
- IC50 [7]: 1.32 µM
- IC50 [8]: 0.65 µM
- IC50 [9]: 1.02 µM
- IC50 [10]: 1.47 µM
- IC50 [11]: 1.42 µM
- IC50 [1]: 1.63 µM
- Activity [5]: inactive
- inhibition (Sus scrofa [12]): inactive
- IC50 [13]: 1.36 µM
- IC50 [14]: 0.9 µM
- IC50 [15]: 1.42 µM

Structure (SMILES): CCCCOC(=O)c1ccc(O)cc1 [BUTYLPARABEN]
- inhibition [4]: Active
- IC50 [1]: 2400 µM
- inhibition (Sus scrofa [16]): inactive

Structure (SMILES): Cc1cc(C(=O)O)cc(Cl)n1
- inhibition (Sus scrofa [3]): Active
- inhibition [4]: Active
